Assay [1] deals with Substance-P receptor (Cavia porcellus) (UniProt P30547). The assay can be described thus: Antagonistic activity against the highly selective tachykinin receptor 1 in guinea pig ileum. The format is functional, tissue-based.
Assay [2] addresses T1, Substance-K receptor (Rattus norvegicus) (UniProt P16610).
T1 sequence (whole entry): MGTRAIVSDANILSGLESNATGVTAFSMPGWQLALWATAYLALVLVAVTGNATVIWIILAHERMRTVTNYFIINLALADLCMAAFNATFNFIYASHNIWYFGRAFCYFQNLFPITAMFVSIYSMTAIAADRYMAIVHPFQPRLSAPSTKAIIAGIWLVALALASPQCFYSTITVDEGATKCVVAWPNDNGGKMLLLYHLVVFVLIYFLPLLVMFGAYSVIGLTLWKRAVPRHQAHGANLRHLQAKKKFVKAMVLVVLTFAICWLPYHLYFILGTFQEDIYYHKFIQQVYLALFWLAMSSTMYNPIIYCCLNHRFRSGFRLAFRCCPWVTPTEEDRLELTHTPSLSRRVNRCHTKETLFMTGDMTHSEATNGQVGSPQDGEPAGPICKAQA
In words: Antagonistic activity against the highly selective tachykinin receptor 2 in rat colon muscularis mucosae. The format is functional. Put shortly: (§1)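 Rat colon muscularis mucosae, isotonic contractions at 35 °C with atropine, mepyramine, methysergide, indomethacin (1 µM each). Dose ratio from rightward shift of agonist concentration-response curve with antagonist present; pKB = log[DR - 1] - log[B], B = molar antagonist concentration.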

For assay [3], the target named is T1, Substance-K receptor (Rattus norvegicus). In words: Antagonistic activity at tachykinin receptor 2 in the rat colon muscularis mucosae; C= Partial agonist. The format is functional. The note with it: filed as partial agonist. Put shortly: as §1
A further assay concerns the target T2, Substance-K receptor (Rattus norvegicus, UniProt P16610).
T2 sequence (P16610 whole entry): T1 sequence (whole entry)
In words: Agonist activity was measured at neurokinin-2 receptor in the rat colon muscularis mucosae. The format is functional, tissue-based, Muscularis mucosa. Put shortly: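 Rat colon muscularis mucosae strip (NK-2); isotonic contractions at 35 °C with atropine, mepyramine, methysergide and indomethacin (each 1 µM). Equipotent molar ratios converted to EC50 using mean EC50 of standard agonist.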

The next assay concerns the target Substance-P receptor (Cavia porcellus, UniProt P30547). The assay can be described thus: Agonistic activity at neurokinin-1 (NK-1) receptor in guinea pig ileum longitudinal smooth muscle. In kind it is functional, tissue-based. In short, it runs like this:
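Guinea pig ileum longitudinal smooth muscle-myenteric plexus strip (NK-1); isotonic contractions at 35 °C with atropine, mepyramine, methysergide and indomethacin (each 1 µM). Equipotent molar ratios converted to EC50 using mean EC50 of standard agonist.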

This passage reports pKB and EC50 results from ChEMBL document CHEMBL1125115 (J Med Chem, 1990).

Square brackets hold non-standard residues; d marks the D form. Peptide text beside a SMILES is read from it. GABA = NCCCC(=O)O

Chain of Substance-P receptor (Cavia porcellus) (P30547 whole entry): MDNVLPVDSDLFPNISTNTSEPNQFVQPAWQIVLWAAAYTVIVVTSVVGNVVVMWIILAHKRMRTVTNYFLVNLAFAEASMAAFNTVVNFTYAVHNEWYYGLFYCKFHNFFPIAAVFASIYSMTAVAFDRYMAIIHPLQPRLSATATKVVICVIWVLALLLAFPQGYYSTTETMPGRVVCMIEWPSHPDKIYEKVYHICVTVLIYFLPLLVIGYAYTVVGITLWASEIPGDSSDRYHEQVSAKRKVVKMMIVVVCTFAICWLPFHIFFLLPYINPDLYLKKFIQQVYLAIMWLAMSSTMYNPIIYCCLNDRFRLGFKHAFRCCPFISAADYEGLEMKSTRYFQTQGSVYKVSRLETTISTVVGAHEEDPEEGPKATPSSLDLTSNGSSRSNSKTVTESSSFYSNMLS
Chain of Substance-P receptor (P30547 whole entry): as above

One may read the pKB as the negative decadic logarithm of the KB, by convention in mol/L. As to `CC(C)C[C@@H](C(=O)NC(Cc1c[nH]c2ccccc12)C(N)=O)N1CCC2(CCCN2C(=O)[C@H](Cc2ccccc2)NC(=O)[C@H](Cc2ccccc2)NC(=O)CCCN)C1=O` (stereo partly specified), the values for the pKB in assay [1] and in assay [2] were 6.62 and 5.27, respectively.
In the same order, the values of `CC(C)C[C@@H](C(=O)N[C@H](CC1CCCCC1)C(N)=O)N1CCC2(CCCN2C(=O)[C@H](Cc2ccccc2)NC(=O)[C@H](Cc2ccccc2)NC(=O)CCCN)C1=O` (stereo partly specified) are 6.43 and 5.86.
Consider `CSCC[C@H](NC(=O)[C@H](CC(C)C)N1CCC2(CCCN2C(=O)[C@H](Cc2ccccc2)NC(=O)[C@H](Cc2ccccc2)NC(=O)CCCN)C1=O)C(N)=O` (stereo partly specified), for which the pKB in assay [1] is 5.6; in assay [3], “Partial agonist”.
What is called EC50 is the midpoint of the concentration-response curve. A higher EC50 goes with weaker potency. In the case of `CC(C)C[C@H](NC(=O)CNC(=O)[C@H](Cc1ccccc1)NC(=O)[C@H](Cc1ccccc1)NC(=O)CCCN)C(=O)N[C@@H](Cc1c[nH]c2ccccc12)C(N)=O` (H-[GABA]FFGLW-NH2), the values for the EC50 on Substance-K receptor and at Substance-P receptor were over 16 µM and 4.38 µM, respectively.
As for `CC(C)C[C@@H](C(=O)N[C@H](Cc1ccccc1)C(N)=O)N1CCC2(CCCN2C(=O)[C@H](Cc2ccccc2)NC(=O)[C@H](Cc2ccccc2)NC(=O)CCCN)C1=O` (stereo partly specified), the pKB in assay [1] was 6.28; in assay [2], 5.36.
Taken in the same sequence, the figures for `CNC(=O)[C@H](CC(C)C)N1CCC2(CCCN2C(=O)[C@H](Cc2ccccc2)NC(=O)[C@H](Cc2ccccc2)NC(=O)CCCN)C1=O` (stereo partly specified) were under 4.5 and under 4.5.
Taken in the same sequence, the figures for `CSCC[C@@H](NC(=O)[C@H](CC(C)C)N1CCC2(CCCN2C(=O)[C@H](Cc2ccccc2)NC(=O)[C@H](Cc2ccccc2)NC(=O)CCCN)C1=O)C(N)=O` (stereo partly specified) were 5.66 and under 4.5.
Take `CC(C)C[C@@H](C(=O)NC(CCc1ccccc1)C(N)=O)N1CCC2(CCCN2C(=O)[C@H](Cc2ccccc2)NC(=O)[C@H](Cc2ccccc2)NC(=O)CCCN)C1=O` (stereo partly specified): the results for the pKB in assay [1] and in assay [2] were 6.64 and 5.84, respectively.
